Results from different studies.
Compare with care: the assays were run in different laboratories.
Target: High affinity nerve growth factor receptor (NTRK1, Homo sapiens, UniProt P04629)

With `COc1ncccc1-c1cnn2ccc(N3CCN(C(=O)OC(C)C)CC3)nc12` the remaining binding was 61% (binding; competition with immobilised ligand; 1 µM).
`COc1cc(Nc2ncc(F)c(Nc3ccc4c(n3)NC(=O)C(C)(C)O4)n2)cc(OC)c1OC` has an inhibition of 100% (binding; 10 µM).
With `Cn1cc(-c2cccc(N3CCc4c(sc5c4CC(C)(C)C5)C3=O)c2CO)cc(Nc2ccncn2)c1=O` the inhibition was 11% (enzyme activity; inhibitor; 1 µM).
For `C#Cc1n[nH]c2c(-c3cn([C@@H](C)c4ccccc4)c(=O)[nH]c3=O)cc(F)cc12`, the inhibition was 5% (enzyme activity; inhibitor; 0.1 µM).
`Cc1nn(C)cc1-c1nc2c(N3CCN(Cc4ccc(Cl)cc4)CC3)c(Cl)cnc2[nH]1` has a remaining binding of 80% (binding; competition with immobilised ligand; 1 µM).
`Cn1cc(-c2cc(F)cc(N3CCn4c(cc5c4CCCC5)C3=O)c2CO)cc(Nc2ccc(N3CCN(C4COC4)CC3)cn2)c1=O` has an inhibition of 15% (enzyme activity; inhibitor; 0.1 µM).
The remaining signal of `O=c1[nH]c2ccccc2n1C1CCN(Cc2ccc(-c3[nH]c4cc5ncnc5cc4nc3-c3ccccc3)cc2)CC1` is reported as 99.4% (cell-free assay; 0.5 µM).
`Cn1cncc1[C@](O)(COc1ccc(C#N)cc1-c1ccc(OC(F)(F)F)cc1)c1ccc(C#N)cc1` gave a remaining binding of 91% (cell-free assay; competition with immobilised ligand; 1 µM).
`CC(C)(C)c1cc(C=C(C#N)C#N)cc(Br)c1O` gave a remaining activity of 100% (enzyme activity; inhibitor; 0.5 µM).
The remaining binding of `Nc1ncc(-c2nc(N3CCOCC3)nc(N3CCOCC3)n2)c(C(F)F)n1` is reported as 78% (cell-free assay; competition with immobilised ligand; 10 µM).
`C#Cc1n[nH]c2c(-c3cn([C@@H](C)c4ccccn4)c(=O)[nH]c3=O)cc(F)cc12` has an inhibition of 11.2% (enzyme activity; inhibitor; 0.1 µM).
